Measured values reported in article PMC12461553 (RSC Advances, 2025).

How the values were obtained:
MCF-7 cells = test: SRB cytotoxicity assay, MCF-7; format: cell-based, human
4T1 cells = test: SRB cytotoxicity assay, 4T1; format: cell-based, murine; settings: Mus musculus, 4T1, 48 h, read-out: Average cell death (%) 4T1
Outline: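 Single-dose screen: cells in DMEM/10% FBS at 37 °C, 5% CO2, seeded at 3000 per well, attached 24 h, then exposed to test compound at 25 μM final for 48 h. Fixed in cold 10% TCA, 1 h, 4 °C; stained 0.057% SRB, 30 min, dark, room temperature; rinsed with 1% acetic acid; dye solubilised in Tris base pH 10.5; absorbance 510 nm; percent cell death.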

MDA-MB-231 cells [1] = test: SRB cytotoxicity assay, MDA-MB-231; format: cell-based, human
MDA-MB-231 cells [2] = test: 3D spheroid; format: cell-based, human; settings: MDA-MB-231, methylcellulose, 8 days
Outline: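 Single-cell suspensions in 1.5% methylcellulose/DMEM with 20% FBS were seeded at 1 × 10^5 cells per well over a 1% agarose–DMEM base for non-adherent growth. Cells were treated with test compound (0.5, 1, 2 μM) or doxorubicin and incubated 8 days. Spheres (≥20 cells) were imaged by fluorescence microscopy and counted per microscopic field.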

[3] = tested on: BCL-2 and Survivin expression in MDA-MB-231 cells; test: Gene expression analysis by RT-qPCR; format: cell-based, human
Outline: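 Cells were treated 48 h with varying test compound concentrations, then total RNA was extracted and checked spectrophotometrically. 2 μg RNA was reverse-transcribed to cDNA. BCL2 and Survivin transcripts were measured by RT-qPCR and quantified by the 2−ΔΔCt method against β2-microglobulin as reference gene.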

[4] = Homo sapiens, MCF7, 48 h, read-out: Average cell death (%) MCF-7
[5] = Homo sapiens, MDA-MB-231, 48 h, read-out: Average cell death (%) MDA-MB-231

Compound | cytotoxicity at 25 µM (MCF-7 cells; [4]) [%] | cytotoxicity at 25 µM (4T1 cells) [%] | cytotoxicity at 25 µM (MDA-MB-231 cells [1]; [5]) [%] | further results
Cn1c2ccccc2c2c(C(=O)c3ccccc3)c(-c3ccccc3)n(Cc3ccccc3)c(=O)c21 [9a, 4-Benzoyl-2-benzyl-9-methyl-3-phenyl-2,9-dihydro-1H-pyrido[3,4-b]indol-1-one] | 9.16 ± 2.08 | 47.8 ± 3.32 | 32.8 ± 3.16 | 
COc1ccc(C(=O)c2c(-c3ccccc3)n(Cc3ccccc3)c(=O)c3c2c2ccccc2n3C)cc1 [9b, 2-Benzyl-4-(4-methoxybenzoyl)-9-methyl-3-phenyl-2,9-dihydro-1H-pyrido[3,4-b]indol-1-one] | 18.3 ± 3.05 | 39.8 ± 4.02 | 20.2 ± 2.16 | 
Cn1c2ccccc2c2c(C(=O)c3ccc(C(F)(F)F)cc3)c(-c3ccccc3)n(Cc3ccccc3)c(=O)c21 [9d, 2-Benzyl-9-methyl-3-phenyl-4-(4-(trifluoromethyl)benzoyl)-2,9-dihydro-1H-pyrido[3,4-b]indol-1-one] | 14.2 ± 1.03 | 15.5 ± 2.15 | 11.3 ± 0.53 | 
Cn1c2ccccc2c2c(C(=O)c3ccc(F)cc3)c(-c3ccccc3)n(Cc3ccccc3)c(=O)c21 [9e, 2-Benzyl-4-(4-fluorobenzoyl)-9-methyl-3-phenyl-2,9-dihydro-1H-pyrido[3,4-b]indol-1-one] | 2 ± 0.52 | 32.2 ± 4.11 | 7.54 ± 0.71 | 
Cn1c2ccccc2c2c(C(=O)c3ccccc3)c(-c3ccccc3)n(CCc3ccccc3)c(=O)c21 [10a, 4-Benzoyl-9-methyl-2-phenethyl-3-phenyl-2,9-dihydro-1H-pyrido[3,4-b]indol-1-one] | 1.67 ± 0.3 | 46.6 ± 2.18 | 3.66 ± 0.31 | 
COc1ccc(C(=O)c2c(-c3ccccc3)n(CCc3ccccc3)c(=O)c3c2c2ccccc2n3C)cc1 [10b, 4-(4-Methoxybenzoyl)-9-methyl-2-phenethyl-3-phenyl-2,9-dihydro-1H-pyrido[3,4-b]indol-1-one] | 10.1 ± 2.2 | 49.9 ± 3.23 | 2.64 ± 0.7 | 
Cc1ccc(C(=O)c2c(-c3ccccc3)n(CCc3ccccc3)c(=O)c3c2c2ccccc2n3C)cc1 [10c, 9-Methyl-4-(4-methylbenzoyl)-2-phenethyl-3-phenyl-2,9-dihydro-1H-pyrido[3,4-b]indol-1-one] | 26.2 ± 4.15 | 60.5 ± 3.07 | 15.6 ± 1.15 | 
Cn1c2ccccc2c2c(C(=O)c3ccc(C(F)(F)F)cc3)c(-c3ccccc3)n(CCc3ccccc3)c(=O)c21 [10d, 9-Methyl-2-phenethyl-3-phenyl-4-(4-(trifluoromethyl)benzoyl)-2,9-dihydro-1H-pyrido[3,4-b]indol-1-one] | 9.32 ± 1 | 22 ± 2.05 | 11.5 ± 0.95 | 
Cn1c2ccccc2c2c(C(=O)c3ccc(F)cc3)c(-c3ccccc3)n(CCc3ccccc3)c(=O)c21 [10e, 4-(4-Fluorobenzoyl)-9-methyl-2-phenethyl-3-phenyl-2,9-dihydro-1H-pyrido[3,4-b]indol-1-one] | 8.92 ± 0.8 | 13.5 ± 1.16 | 4 ± 0.41 | 
CCCCn1c(-c2ccccc2)c(C(=O)c2ccccc2)c2c3ccccc3n(C)c2c1=O [11a, 4-Benzoyl-2-butyl-9-methyl-3-phenyl-2,9-dihydro-1H-pyrido[3,4-b]indol-1-one] |  |  | 36.6 ± 3.2 | 
CCCCn1c(-c2ccccc2)c(C(=O)c2ccc(OC)cc2)c2c3ccccc3n(C)c2c1=O [11b, 2-Butyl-4-(4-methoxybenzoyl)-9-methyl-3-phenyl-2,9-dihydro-1H-pyrido[3,4-b]indol-1-one] |  |  | 30.3 ± 1.2 | 
CCCCn1c(-c2ccccc2)c(C(=O)c2ccc(C)cc2)c2c3ccccc3n(C)c2c1=O [11c, 2-Butyl-9-methyl-4-(4-methylbenzoyl)-3-phenyl-2,9-dihydro-1H-pyrido[3,4-b]indol-1-one] |  |  | 31.2 ± 1.6 | 
CCCCn1c(-c2ccccc2)c(C(=O)c2ccc(C(F)(F)F)cc2)c2c3ccccc3n(C)c2c1=O [11d, 2-Butyl-9-methyl-3-phenyl-4-(4-(trifluoromethyl)benzoyl)-2,9-dihydro-1H-pyrido[3,4-b]indol-1-one] |  |  | 14.7 ± 2.9 | 
CCCCn1c(-c2ccccc2)c(C(=O)c2ccc(F)cc2)c2c3ccccc3n(C)c2c1=O [11e, 2-Butyl-4-(4-fluorobenzoyl)-9-methyl-3-phenyl-2,9-dihydro-1H-pyrido[3,4-b]indol-1-one] |  |  | 31.8 ± 1.8 | 
Cn1c2ccccc2c2c(C(=O)c3ccccc3)c(-c3ccccc3)n(-c3nc4ccccc4s3)c(=O)c21 [12a, 2-(Benzo[d]thiazol-2-yl)-4-benzoyl-9-methyl-3-phenyl-2,9-dihydro-1H-pyrido[3,4-b]indol-1-one] |  |  | 26.9 ± 2.6 | 
COc1ccc(C(=O)c2c(-c3ccccc3)n(-c3nc4ccccc4s3)c(=O)c3c2c2ccccc2n3C)cc1 [12b, 2-(Benzo[d]thiazol-2-yl)-4-(4-methoxybenzoyl)-9-methyl-3-phenyl-2,9-dihydro-1H-pyrido[3,4-b]indol-1-one] |  |  | 4.08 ± 1.1 | 
Cc1ccc(C(=O)c2c(-c3ccccc3)n(-c3nc4ccccc4s3)c(=O)c3c2c2ccccc2n3C)cc1 [12c, 2-(Benzo[d]thiazol-2-yl)-9-methyl-4-(4-methylbenzoyl)-3-phenyl-2,9-dihydro-1H-pyrido[3,4-b]indol-1-one] |  |  | 31.3 ± 4 | 
Cn1c2ccccc2c2c(C(=O)c3ccc(C(F)(F)F)cc3)c(-c3ccccc3)n(-c3nc4ccccc4s3)c(=O)c21 [12d, 2-(Benzo[d]thiazol-2-yl)-9-methyl-3-phenyl-4-(4-(trifluoromethyl)benzoyl)-2,9-dihydro-1H-pyrido[3,4-b]indol-1-one] |  |  | 24.5 ± 2.7 | 
Cn1c2ccccc2c2c(C(=O)c3ccc(F)cc3)c(-c3ccccc3)n(-c3nc4ccccc4s3)c(=O)c21 [12e, 2-(Benzo[d]thiazol-2-yl)-4-(4-fluorobenzoyl)-9-methyl-3-phenyl-2,9-dihydro-1H-pyrido[3,4-b]indol-1-one] |  |  | 34.9 ± 1.7 | 
N.N.[Cl][Pt][Cl] [Cisplatin, reference compound] |  |  |  | Average cell death (%) MCF-7 (MCF-7 cells; at 100 μM, SRB assay): 80 ± 6.2%; Average cell death (%) MDA-MB-231 (MDA-MB-231 cells [1]; at 100 μM, SRB assay): 75 ± 4.3%
COc1cccc2c1C(=O)c1c(O)c3c(c(O)c1C2=O)C[C@@](O)(C(=O)CO)C[C@@H]3O[C@H]1C[C@H](N)[C@H](O)[C@H](C)O1 [Doxorubicin, reference compound] |  |  |  | Sphere formation (MDA-MB-231 cells [2]): completely abrogated sphere formation; cytotoxicity at 5 µM (MCF-7 cells; [4]): 85 ± 5.3%; Expression of BCL-2 [3]: markedly reduced; Expression of Survivin [3]: markedly reduced; cytotoxicity at 5 µM (MDA-MB-231 cells [1]; [5]): 80 ± 3.3%
